A word on the MIC: it is the smallest concentration in the dilution series that meets the test's criterion for growth inhibition.

One series has as its system Bacillus subtilis. The series is described as follows: Antibacterial activity against Bacillus subtilis by microdilution assay. The class given is functional. Summed up:
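Broth microdilution against B. subtilis, samples serially twofold diluted from a 1024 µg/mL start, two replicates per concentration. MIC recorded. Cefotaxim served as positive control. Afterwards, bacteria treated at the MIC were replated on drug-free HNB agar to tell bacteriostatic from bactericidal action.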
A general note: In broth dilution the organism is exposed to a series of concentrations in liquid medium.

The test system of another series is Pseudomonas fluorescens. The series is described as follows: Antibacterial activity against Pseudomonas fluorescens at 1024 ug/ml. The class given is functional, organism-based. A digest of the protocol:
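Broth microdilution against P. fluorescens, samples serially twofold diluted from a top concentration of 1024 µg/mL, two replicates per concentration. Cefotaxim served as positive control.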

The next series relates to 5637. The series can be described thus: Cytotoxicity against human 5637 cells. The class given is functional. Conditions: read-out: LC50 (the source's name).
Series [1] can be described thus: Toxicity against Oreochromis mossambicus assessed as mortality at 50 ug/ml. The class given is organism-based. Conditions: in vivo, read-out: Activity. Summed up:
(§1)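 Tilapia (Oreochromis mossambicus) exposed to the compound in water at 50 or 75 µg/mL. Read-out is percent fish mortality.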

A further series has as its system Caenorhabditis elegans. The series is described as follows: Nematicidal activity against Caenorhabditis elegans at 100 ug/ml. Format: functional, organism-based. Summed up:
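Caenorhabditis elegans exposed to compound at 50 and 100 µg/mL (n = 60, two replicates per concentration). Scored by increase in worm number and worm movement, graded on a + scale. Pyrantel embonate at 50 µg/mL served as positive control.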

A short description of series [2]: Toxicity against Oreochromis mossambicus assessed as mortality at 75 ug/ml. Format: organism-based. Conditions: in vivo, read-out: Activity. Summed up:
as §1

Another series relates to Biomphalaria glabrata. The series is described as follows: Molluscicidal activity against Biomphalaria glabrata. The class given is functional.

Values after ≈ are worked out from the molar mass of the structure shown. Active and inactive are the calls of the source.

Regarding `[H][C@@]12COC(=O)c3cc(O)c(O)c(O)c3Oc3c(O)cc4c(=O)oc5c(O)c(O)c(c6c(=O)oc3c4c56)-c3c(cc(O)c(O)c3O)C(=O)O[C@@]1([H])[C@H](O)[C@@H](O)C(O)O2` (stereo partly drawn), 8 mg/L (≈ 10.2 µM) was the least that counted as inhibitory with Bacillus subtilis (MIC).
As to `O=C1O[C@H]2[C@H](O)[C@@H](CO)OC(O)[C@@H]2OC(=O)c2cc(O)c(O)c(O)c2-c2c1cc(O)c(O)c2O` (stereo partly drawn), the result in the series with Bacillus subtilis and in the series on Pseudomonas fluorescens was inactive. Also, in the series with 5637, the CC50 was found to be 84.7 µM.
For the molecule `O=C(O[C@H]1C(O)O[C@@H]2COC(=O)c3cc(O)c(O)c(O)c3-c3c(O)c(O)c4oc(=O)c5c(c(O)c(O)c6oc(=O)c3c4c65)-c3c(cc(O)c(O)c3O)C(=O)O[C@H]2[C@@H]1O)c1cc(O)c(O)c(O)c1` (stereo partly drawn), in the series on Bacillus subtilis, 8 mg/L (≈ 8.56 µM) was the least that counted as inhibitory (MIC). The outcome in the series with Pseudomonas fluorescens was inactive.
Take `O=C1OC[C@H]2OC(O)[C@H](O)[C@@H](O)[C@@H]2OC(=O)c2cc(O)c(O)c(O)c2-c2c(O)c(O)c3oc(=O)c4cc(O)c(c5oc(=O)c2c3c54)Oc2c1cc(O)c(O)c2O` (stereo partly drawn): in the series with Pseudomonas fluorescens, the result was inactive.
For `CO/N=C(\C(=O)N[C@@H]1C(=O)N2C(C(=O)O)=C(COC(C)=O)CS[C@H]12)c1csc(N)n1` [CEFOTAXIME], in the series with Bacillus subtilis, inhibition of growth (MIC) required 2 mg/L (≈ 4.39 µM).
Regarding `[H][C@@]12OC(=O)c3cc(O)c(O)c(O)c3-c3c(O)c(O)c4oc(=O)c5cc(O)c(c6oc(=O)c3c4c65)Oc3c(cc(O)c(O)c3O)C(=O)OC[C@@]1([H])OC(O)[C@]1([H])OC(=O)c3cc(O)c(O)c(O)c3-c3c(cc(O)c(O)c3O)C(=O)O[C@@]21[H]` (stereo partly drawn) [ISOTERCHEBULIN], the mortality at 50 ug/ml in series [1] turned out to be 10%. In the series on Bacillus subtilis, this molecule gave a minimal inhibitory concentration (MIC) of 8 mg/L (≈ 7.38 µM). Further, the result with Pseudomonas fluorescens was inactive. In the series on Caenorhabditis elegans, the result was Active. Besides, the mortality at 75 ug/ml in series [2] worked out at 10%. The same molecule registered an LC100 in the series on Biomphalaria glabrata of 60 µg/mL.
`O=C1O[C@H]([C@@H]2OC(=O)c3cc(O)c(O)c(O)c3-c3c(O)c(O)c4oc(=O)c5c(c(O)c(O)c6oc(=O)c3c4c65)-c3c(cc(O)c(O)c3O)C(=O)OC[C@H]2O)[C@@H]2OC(=O)c3c(c(O)c(O)c(O)c3[C@H]2O)-c2c1cc(O)c(O)c2O` [PUNICACORTEIN C] yielded an MIC with Bacillus subtilis of 16 mg/L (≈ 14.8 µM). The result in the series with Pseudomonas fluorescens was inactive. In the series with 5637, the CC50 is 41.4 µM.
The molecule `O=C1O[C@@H]2[C@@H](OC(=O)c3cc(O)c(O)c(O)c3-c3c1cc(O)c(O)c3O)[C@H](O)O[C@@H]1COC(=O)c3cc(O)c(O)c(O)c3-c3c(O)c(O)c4oc(=O)c5c(c(O)c(O)c6oc(=O)c3c4c65)-c3c(cc(O)c(O)c3O)C(=O)O[C@@H]21` [PUNICALAGIN] displayed an MIC with Bacillus subtilis of 32 mg/L (≈ 29.5 µM). Moreover, in the series with Pseudomonas fluorescens, the result was inactive.
In the series on Bacillus subtilis, `O=C(OC[C@H]1OC(O)[C@@H]2OC(=O)c3cc(O)c(O)c(O)c3-c3c(cc(O)c(O)c3O)C(=O)O[C@H]2[C@@H]1OC(=O)c1cc(O)c(O)c(O)c1-c1c(O)c(O)c2oc(=O)c3cc(O)c(O)c4oc(=O)c1c2c43)c1cc(O)c(O)c(O)c1` (stereo partly drawn) [TERFLAVIN A] came in with a minimal inhibitory concentration (MIC) of 64 mg/L (≈ 58.9 µM). In addition, the result with Pseudomonas fluorescens was inactive.
`O=C(OC[C@H]1OC(O)[C@H](O)[C@@H](O)[C@@H]1OC(=O)c1cc(O)c(O)c(O)c1-c1c(O)c(O)c2oc(=O)c3cc(O)c(O)c4oc(=O)c1c2c43)c1cc(O)c(O)c(O)c1` (stereo partly drawn) [TERFLAVIN B]: the minimum inhibitory concentration (MIC) in the series on Bacillus subtilis worked out at 64 mg/L (≈ 81.6 µM). Besides, the result with Pseudomonas fluorescens was inactive.

The values above are taken from ChEMBL document CHEMBL1150564, “Isoterchebulin and 4,6-O-isoterchebuloyl-D-glucose, novel hydrolyzable tannins from Terminalia macroptera” (J Nat Prod, 2001).
